Results as given in ChEMBL document CHEMBL1759935, “Pharmacokinetic optimisation of novel indole-2-carboxamide cannabinoid CB1 antagonists” (Bioorg Med Chem Lett, 2011).

Legend:
[1] = Intrinsic clearance in human gut microsomes in presence of NADPH; assay type: ADME, Microsome
How it was run: (§1)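 Pooled human microsomes (gut or liver) at 0.5 mg protein/mL with 1 mM NADPH, pH 7.4 (P450 pathway). Compound loss followed by LC–MS/MS in duplicate time-course incubations; intrinsic clearance given per mg protein.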

[2] = Intrinsic clearance in human liver microsomes in presence of NADPH; assay type: ADME, Microsome; how it was run: as §1
Cannabinoid receptor 1 [3] = target: T1, Cannabinoid receptor 1 (Homo sapiens, UniProt P21554); test: Antagonist activity against human CB1 receptor; assay type: functional
[4] = Intrinsic clearance in human liver microsomes in presence of UGT; assay type: ADME, Microsome
How it was run: (§2)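 UGT pathway: human gut or liver microsomes at 0.5 mg protein/mL with 2 mM UDPGA, alamethicin and 1 mM MgCl2, pH 7.1. Compound depletion measured by LC–MS/MS in duplicate time-course incubations; intrinsic clearance expressed per mg protein.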

[5] = Intrinsic clearance in human gut microsomes in presence of UGT; assay type: ADME, Microsome; how it was run: as §2
Cannabinoid receptor 2 = Cannabinoid receptor 2 (Homo sapiens, UniProt P34972); test: Displacement of [3H]CP55940 from human recombinant CB2 receptor expressed in Sf9 cells
How it was run: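 Competition binding against [3H]CP55,940 on membranes from Sf9 cells expressing recombinant human CB2 receptor; run at least in duplicate.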

Cannabinoid receptor 1 [6] = target: T1, Cannabinoid receptor 1; test: biochemical; assay type: cell-based, CHO
Mus musculus [7] = test: Inhibition of WIN55212-2-induced hypothermia in po dosed mouse assessed as change in rectal temperature administered 15 mins before WIN55212-2 challenge measured after 75 mins; assay type: functional; conditions: read-out: ID50 (the source's name)
How it was run: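 Antagonist or vehicle (5% mulgofen in saline, 10 mL/kg) given orally 75 min before rectal temperature reading. WIN 55,212-2 mesylate (10 mL/kg) given sc 60 min before the reading, at its time of maximal hypothermia. Metal probe with vaseline inserted about 1.5 cm; highest temperature stable for 10 s recorded. ID50 reported with confidence interval.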

[8] = Bioavailability in mouse; assay type: ADME, organism-based; conditions: in vivo
[9] = Intrinsic clearance in dog liver microsomes in presence of UGT; assay type: ADME, Canis lupus familiaris, Microsome
How it was run: (§3)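 UGT pathway: compound loss in duplicate time-course incubations of liver (prepared in-house) or small intestinal microsomes at 0.5 mg protein/mL, with 2 mM UDPGA, alamethicin and 1 mM MgCl₂ at pH 7.1. Detection by LC–MS/MS; CL_int expressed per mg microsomal protein.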

[10] = Intrinsic clearance in mouse liver microsomes in presence of UGT; assay type: ADME, Microsome; how it was run: as §3
[11] = Intrinsic clearance in dog liver microsomes in presence of NADPH; assay type: ADME, Canis lupus familiaris, Microsome
How it was run: (§4)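 P450 pathway: compound depletion in duplicate time-course incubations of microsomes at 0.5 mg protein/mL with 1 mM NADPH, pH 7.4. Liver microsomes prepared in-house; small intestinal microsomes purchased. Loss measured by LC–MS/MS; CL_int expressed per mg microsomal protein.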

Mus musculus [12] = organism: Mus musculus; test: Clearance in mouse; assay type: ADME, organism-based; conditions: in vivo
Canis familiaris = organism: Canis familiaris; test: Clearance in dog; assay type: ADME, organism-based, Canis lupus familiaris; conditions: in vivo
[13] = Intrinsic clearance in mouse gut microsomes in presence of NADPH; assay type: ADME, Microsome; how it was run: as §4
[14] = Intrinsic clearance in dog gut microsomes in presence of UGT; assay type: ADME, Canis lupus familiaris, Microsome; how it was run: as §3
[15] = Bioavailability in rat; assay type: ADME, organism-based; conditions: in vivo
[16] = Intrinsic clearance in mouse liver microsomes in presence of NADPH; assay type: ADME, Microsome; how it was run: as §4
Rattus norvegicus = organism: Rattus norvegicus; test: Clearance in rat; assay type: ADME, organism-based; conditions: in vivo
[17] = Intrinsic clearance in rat liver microsomes in presence of UGT; assay type: ADME, Microsome; how it was run: as §3
[18] = Intrinsic clearance in mouse gut microsomes in presence of UGT; assay type: ADME, Microsome; how it was run: as §3
[19] = Bioavailability in dog; assay type: ADME, organism-based, Canis lupus familiaris; conditions: in vivo
[20] = Intrinsic clearance in rat gut microsomes in presence of NADPH; assay type: ADME, Microsome; how it was run: as §4
[21] = Intrinsic clearance in dog gut microsomes in presence of NADPH; assay type: ADME, Canis lupus familiaris, Microsome; how it was run: as §4
[22] = Intrinsic clearance in rat gut microsomes in presence of UGT; assay type: ADME, Microsome; how it was run: as §3
[23] = Intrinsic clearance in rat liver microsomes in presence of NADPH; assay type: ADME, Microsome; how it was run: as §4

T1 sequence (P21554 whole entry): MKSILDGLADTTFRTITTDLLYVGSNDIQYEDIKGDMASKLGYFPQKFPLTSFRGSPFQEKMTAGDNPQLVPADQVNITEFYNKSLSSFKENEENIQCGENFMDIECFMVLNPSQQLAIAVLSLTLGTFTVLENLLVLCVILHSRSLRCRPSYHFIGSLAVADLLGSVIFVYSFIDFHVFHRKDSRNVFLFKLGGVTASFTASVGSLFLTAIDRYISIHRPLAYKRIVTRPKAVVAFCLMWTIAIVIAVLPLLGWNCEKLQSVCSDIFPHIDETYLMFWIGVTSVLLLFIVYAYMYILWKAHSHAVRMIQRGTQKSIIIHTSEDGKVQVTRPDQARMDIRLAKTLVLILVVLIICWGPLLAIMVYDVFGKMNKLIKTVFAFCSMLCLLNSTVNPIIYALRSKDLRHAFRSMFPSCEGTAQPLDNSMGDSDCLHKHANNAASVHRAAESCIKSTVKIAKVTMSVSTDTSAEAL
Sequence of Cannabinoid receptor 2 (P34972 whole entry): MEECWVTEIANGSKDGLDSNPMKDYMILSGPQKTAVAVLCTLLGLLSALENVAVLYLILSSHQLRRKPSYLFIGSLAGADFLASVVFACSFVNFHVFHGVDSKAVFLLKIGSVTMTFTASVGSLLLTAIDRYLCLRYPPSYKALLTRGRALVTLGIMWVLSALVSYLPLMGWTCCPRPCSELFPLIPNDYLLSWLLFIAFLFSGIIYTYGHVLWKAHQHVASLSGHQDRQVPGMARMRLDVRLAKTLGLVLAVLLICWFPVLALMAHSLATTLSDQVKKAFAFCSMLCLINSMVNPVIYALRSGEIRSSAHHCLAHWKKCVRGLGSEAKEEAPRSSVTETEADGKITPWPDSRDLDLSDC

For `CC(O)C1(CNC(=O)c2cc3cc(C#N)ccc3n2Cc2cccc(OC(F)(F)F)c2)CCCC1` (centres undefined), the microsomal CLint [1] was 99 µL/min/mg, the microsomal CLint [2] was 505 µL/min/mg and the IC50 (Cannabinoid receptor 1 [3]) was 5.13 nM. For the same compound, the microsomal CLint [4] was 9 µL/min/mg and the microsomal CLint [5] was less than 6 µL/min/mg.
`CC(C)(CO)CNC(=O)c1cc2cc(C#N)ccc2n1Cc1cccc(OC(F)(F)F)c1` showed a Ki (Cannabinoid receptor 2) greater than 10000 nM, a microsomal CLint [1] of less than 6 µL/min/mg and a Ki (Cannabinoid receptor 1 [6]) of 0.794 nM. For the same compound, the microsomal CLint [2] was 62 µL/min/mg, the IC50 (Cannabinoid receptor 1 [3]) was 1.82 nM and the microsomal CLint [4] was 20 µL/min/mg. The ED50 (Mus musculus [7]) was 3.42 µmol/kg and the microsomal CLint [5] was 136 µL/min/mg.
`COc1ccc(OC(F)(F)F)cc1Cn1c(C(=O)NCC(C)(C)CO)cc2cc(C#N)ccc21` gave a bioavailability [8] of 30%, a microsomal CLint [9] of 7 µL/min/mg and a Ki (Cannabinoid receptor 2) greater than 10000 nM. It also gave a microsomal CLint [1] of less than 6 µL/min/mg, a microsomal CLint [10] of less than 6 µL/min/mg and a microsomal CLint [11] of less than 6 µL/min/mg. The clearance (Mus musculus [12]) was 17 mL/min/kg, the clearance (Canis familiaris) was 7 mL/min/kg and the microsomal CLint [13] was less than 6 µL/min/mg. For the same compound, the Ki (Cannabinoid receptor 1 [6]) was 0.398 nM, the microsomal CLint [14] was less than 6 µL/min/mg and the microsomal CLint [2] was 69 µL/min/mg. It also gave a bioavailability [15] of 8%, a microsomal CLint [16] of 45 µL/min/mg and a clearance (Rattus norvegicus) of 104 mL/min/kg. For the same compound, the microsomal CLint [17] was 191 µL/min/mg, the microsomal CLint [18] was less than 6 µL/min/mg and the bioavailability [19] was 67%. It also gave a microsomal CLint [20] of less than 6 µL/min/mg, a microsomal CLint [21] of less than 6 µL/min/mg and an IC50 (Cannabinoid receptor 1 [3]) of 1.17 nM. The microsomal CLint [4] was 31 µL/min/mg, the ED50 (Mus musculus [7]) was 0.88 µmol/kg and the microsomal CLint [22] was less than 6 µL/min/mg. It also gave a microsomal CLint [23] of 69 µL/min/mg and a microsomal CLint [5] of 68 µL/min/mg.
Compound `CCOc1ccc(OC(F)(F)F)cc1Cn1c(C(=O)NCC(C)(C)CO)cc2cc(C#N)ccc21` has a microsomal CLint [1] of less than 6 µL/min/mg, a microsomal CLint [2] of 103 µL/min/mg and an IC50 (Cannabinoid receptor 1 [3]) of 8.32 nM. The microsomal CLint [4] was 20 µL/min/mg and the microsomal CLint [5] was 103 µL/min/mg.
`CC(C)(CO)CNC(=O)c1cc2cc(C#N)ccc2n1Cc1cc(Cl)cc(Cl)c1` showed a microsomal CLint [1] of less than 6 µL/min/mg, a microsomal CLint [2] of 103 µL/min/mg and an IC50 (Cannabinoid receptor 1 [3]) of 5.37 nM. It also gave a microsomal CLint [4] of 22 µL/min/mg and a microsomal CLint [5] of 98 µL/min/mg.
In the case of `COc1ccc(Cl)cc1Cn1c(C(=O)NCC(C)(C)CO)cc2cc(C#N)ccc21`, the microsomal CLint [1] is reported as less than 6 µL/min/mg, the microsomal CLint [2] is reported as 83 µL/min/mg and the IC50 (Cannabinoid receptor 1 [3]) is reported as 2 nM. The microsomal CLint [4] was 10 µL/min/mg and the microsomal CLint [5] was 63 µL/min/mg.
In the case of `COc1ccc(Br)cc1Cn1c(C(=O)NCC(C)(C)CO)cc2cc(C#N)ccc21`, the microsomal CLint [1] is reported as less than 6 µL/min/mg, the microsomal CLint [2] is reported as 104 µL/min/mg and the IC50 (Cannabinoid receptor 1 [3]) is reported as 0.776 nM. The microsomal CLint [4] was 23 µL/min/mg and the microsomal CLint [5] was 94 µL/min/mg.
In the case of `COc1ccc(C)cc1Cn1c(C(=O)NCC(C)(C)CO)cc2cc(C#N)ccc21`, the microsomal CLint [1] is reported as less than 6 µL/min/mg, the microsomal CLint [2] is reported as 191 µL/min/mg and the IC50 (Cannabinoid receptor 1 [3]) is reported as 0.759 nM. For the same compound, the microsomal CLint [4] was 23 µL/min/mg and the microsomal CLint [5] was 64 µL/min/mg.
`Cc1ccc(C(F)(F)F)cc1Cn1c(C(=O)NCC(C)(C)CO)cc2cc(C#N)ccc21` showed a microsomal CLint [1] of less than 6 µL/min/mg, a microsomal CLint [2] of 180 µL/min/mg and an IC50 (Cannabinoid receptor 1 [3]) of 0.513 nM. The microsomal CLint [4] was 16 µL/min/mg and the microsomal CLint [5] was 102 µL/min/mg.
Compound `Cc1ccc(Cl)cc1Cn1c(C(=O)NCC(C)(C)CO)cc2cc(C#N)ccc21` has a microsomal CLint [1] of less than 6 µL/min/mg, a microsomal CLint [2] of 119 µL/min/mg and an IC50 (Cannabinoid receptor 1 [3]) of 0.575 nM. It also gave a microsomal CLint [4] of 23 µL/min/mg and a microsomal CLint [5] of 124 µL/min/mg.
With `Cc1ccc(C)c(Cn2c(C(=O)NCC(C)(C)CO)cc3cc(C#N)ccc32)c1` the microsomal CLint [1] was less than 6 µL/min/mg, the microsomal CLint [2] was 257 µL/min/mg and the IC50 (Cannabinoid receptor 1 [3]) was 0.631 nM. For the same compound, the microsomal CLint [4] was 29 µL/min/mg and the microsomal CLint [5] was 124 µL/min/mg.
With `CCCOc1cccc(Cn2c(C(=O)NCC(C)(C)CO)cc3cc(C#N)ccc32)c1` the microsomal CLint [1] was 13 µL/min/mg, the microsomal CLint [2] was 156 µL/min/mg and the IC50 (Cannabinoid receptor 1 [3]) was 1.55 nM. The microsomal CLint [4] was 10 µL/min/mg and the microsomal CLint [5] was 45 µL/min/mg.
With `COc1ccc(OC(F)(F)F)cc1Cn1c(C(=O)NCC2(CO)CC2)cc2cc(C#N)ccc21` the microsomal CLint [1] was less than 6 µL/min/mg, the microsomal CLint [2] was 139 µL/min/mg and the IC50 (Cannabinoid receptor 1 [3]) was 5.13 nM. The microsomal CLint [4] was 18 µL/min/mg and the microsomal CLint [5] was 51 µL/min/mg.
`COc1ccc(C(F)(F)F)cc1Cn1c(C(=O)NCC2(CO)CC2)cc2cc(C#N)ccc21` showed a microsomal CLint [1] of less than 6 µL/min/mg, a microsomal CLint [2] of 155 µL/min/mg and an IC50 (Cannabinoid receptor 1 [3]) of 1.32 nM. For the same compound, the microsomal CLint [4] was 7 µL/min/mg and the microsomal CLint [5] was 49 µL/min/mg.
